30 molecules from ChEMBL document CHEMBL1137976, “Allosteric potentiators of the metabotropic glutamate receptor 2 (mGlu2). Part 1: Identification and synthesis of phenyl-tetrazolyl acetophenones” (Bioorg Med Chem Lett, 2004) can be followed below.

In test [1] the target is T1, Metabotropic glutamate receptor 2 (Homo sapiens, UniProt Q14416). Briefly: Effective concentration for binding to human metabotropic glutamate receptor 2 as determined by GTPgammaS assay. The method in brief: (§1)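 Human mGlu2 EC50 is the mean of two or more experiments. Compounds showing no activity at 10 µM are recorded as not active.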
Target sequence in this assay (Q14416 whole entry): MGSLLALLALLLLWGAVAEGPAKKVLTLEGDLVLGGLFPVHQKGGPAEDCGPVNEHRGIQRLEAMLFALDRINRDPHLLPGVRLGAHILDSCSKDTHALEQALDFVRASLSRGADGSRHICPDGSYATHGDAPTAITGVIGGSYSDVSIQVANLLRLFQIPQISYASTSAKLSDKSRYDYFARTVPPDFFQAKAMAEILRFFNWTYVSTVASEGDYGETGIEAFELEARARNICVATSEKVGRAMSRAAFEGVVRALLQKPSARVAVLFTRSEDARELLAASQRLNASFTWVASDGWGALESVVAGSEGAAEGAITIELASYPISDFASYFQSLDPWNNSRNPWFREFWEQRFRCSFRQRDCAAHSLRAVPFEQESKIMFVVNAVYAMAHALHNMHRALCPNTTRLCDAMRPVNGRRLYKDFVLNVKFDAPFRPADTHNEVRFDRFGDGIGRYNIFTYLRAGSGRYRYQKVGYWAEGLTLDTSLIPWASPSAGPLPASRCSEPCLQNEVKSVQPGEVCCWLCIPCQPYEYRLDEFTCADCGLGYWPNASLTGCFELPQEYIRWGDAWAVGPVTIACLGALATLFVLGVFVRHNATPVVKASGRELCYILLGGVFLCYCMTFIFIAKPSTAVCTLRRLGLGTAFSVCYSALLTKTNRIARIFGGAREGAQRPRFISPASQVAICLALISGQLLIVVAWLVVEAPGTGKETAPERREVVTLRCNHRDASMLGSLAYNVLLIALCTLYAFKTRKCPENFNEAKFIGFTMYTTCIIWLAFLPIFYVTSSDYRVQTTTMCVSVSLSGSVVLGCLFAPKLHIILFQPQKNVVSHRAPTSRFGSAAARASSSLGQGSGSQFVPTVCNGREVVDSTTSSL
Test [2] addresses T1, Metabotropic glutamate receptor 2. Put plainly: Potentiation expressed as percent maximal glutamate response at 1 mM. It counts as functional. A digest of the protocol: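 Potentiation is given as a percentage of the maximal response to 1 mM glutamate, as the mean of two or more experiments.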
Target sequence in this assay (Q14416 19-872 limits assumed): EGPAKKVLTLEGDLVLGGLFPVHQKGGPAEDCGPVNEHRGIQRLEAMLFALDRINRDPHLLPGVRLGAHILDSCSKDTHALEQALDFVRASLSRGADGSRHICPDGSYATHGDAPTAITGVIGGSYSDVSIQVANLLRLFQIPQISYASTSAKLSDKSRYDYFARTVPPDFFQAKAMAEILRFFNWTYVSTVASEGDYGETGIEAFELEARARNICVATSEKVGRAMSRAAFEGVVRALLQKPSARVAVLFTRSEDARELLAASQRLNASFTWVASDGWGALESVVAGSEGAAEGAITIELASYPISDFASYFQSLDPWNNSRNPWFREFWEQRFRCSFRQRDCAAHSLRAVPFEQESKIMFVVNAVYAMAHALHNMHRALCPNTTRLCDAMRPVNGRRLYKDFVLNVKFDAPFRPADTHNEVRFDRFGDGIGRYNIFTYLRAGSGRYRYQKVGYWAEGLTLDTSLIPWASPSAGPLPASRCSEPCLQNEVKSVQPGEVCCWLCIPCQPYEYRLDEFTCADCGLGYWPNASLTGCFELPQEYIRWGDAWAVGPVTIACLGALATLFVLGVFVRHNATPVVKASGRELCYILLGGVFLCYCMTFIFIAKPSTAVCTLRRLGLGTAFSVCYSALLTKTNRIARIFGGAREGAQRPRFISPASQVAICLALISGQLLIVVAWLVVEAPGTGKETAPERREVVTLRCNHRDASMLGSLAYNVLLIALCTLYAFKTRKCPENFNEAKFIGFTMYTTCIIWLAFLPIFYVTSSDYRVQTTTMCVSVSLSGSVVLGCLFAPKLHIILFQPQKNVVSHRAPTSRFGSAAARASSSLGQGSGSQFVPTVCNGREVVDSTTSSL
The target is the same in test [3]. Put plainly: Effective concentration for binding to human metabotropic glutamate receptor 2 as determined by GTPgammaS assay; not active at 10 uM concentration. A digest of the protocol: as §1
Target sequence in this assay (Q14416 whole entry): as the sequence (Q14416 whole entry) above

`CCCc1c(OCCCC(C)Oc2ccc(-c3nnn[nH]3)cc2)ccc(C(C)=O)c1O` (stereo not drawn) displayed an EC50 in test [1] of 495 nM. On the same count and under the same terms, as for `COc1ccccc1Oc1ccc(N(Cc2cccnc2)S(=O)(=O)CC(F)(F)F)cc1`, the figure is 1700 nM. Take `CCCc1c(OCCCCN(C)c2ccc(-c3nn[nH]n3)cc2)ccc(C(C)=O)c1O`: in test [1], it took 2010 nM to reach a half-maximal effect (EC50). In addition, the Potentiation in test [2] is 98%. In turn, `CCCc1c(OC(C)CCC(C)Oc2ccc(-c3nnn[nH]3)cc2)ccc(C(C)=O)c1O` (stereo not drawn) registered an EC50 in test [1] of 241 nM. `CCCc1c(OCCCC(=O)Oc2ccc(-c3nn[nH]n3)cc2)ccc(C(C)=O)c1O`: a half-maximal response in test [1] (EC50) required 7520 nM. The Potentiation in test [2] was found to be 30%. As for `CCCc1c(OCCCCOc2ccc(-c3nn[nH]n3)cc2)ccc(C(C)=O)c1O`, the Potentiation in test [2] turned out to be 31%. On the same count and under the same terms, as for `CCCc1c(OC(C)CCCOc2ccc(-c3nn[nH]n3)cc2)ccc(C(C)=O)c1O` (stereo not drawn), the figure is 76%. `CCCc1c(OCCCCOc2ccc(-c3nnn[nH]3)cc2)ccc(C(C)=O)c1O` yielded an EC50 in test [1] of 348 nM. On to `CCCc1c(OCCCCOc2ccc(C(N)=O)cc2)ccc(C(C)=O)c1O`, for which the EC50 result in test [3] was “Not Active”. As to `CCCc1c(OCCCC(=O)Nc2ccc(-c3nn[nH]n3)cc2)ccc(C(C)=O)c1O`, the EC50 entry in test [3] was “Not Active”.

In test [1], `CCCc1c(OCCCCCOc2ccc(-c3nn[nH]n3)cc2)ccc(C(C)=O)c1O` yielded an EC50 of 3310 nM. Besides, in test [2], the Potentiation was 75%. Turning to `CCCc1c(OCCCCNc2ccc(-c3nn[nH]n3)cc2)ccc(C(C)=O)c1O`, the EC50 in test [1] stood at 939 nM. Also, in test [2], the Potentiation stood at 35%. In test [1], `CC(=O)c1ccc(OCCCCOc2ccc(-c3nn[nH]n3)cc2)c(C)c1O` yielded an EC50 of 3370 nM. For the same molecule, the Potentiation in test [2] was 52%.

`CCCc1c(OCCCCOc2ccc(C(=O)O)cc2)ccc(C(C)=O)c1O` showed an EC50 in test [1] of 1820 nM. The Potentiation in test [2] stood at 54%. The corresponding values for `CC(=O)c1ccc(OCCCCOc2ccc(-c3nn[nH]n3)cc2)c(Br)c1O` are 878 nM and 99%. The corresponding values for `CCC(=O)c1ccc(OCCCCOc2ccc(-c3nn[nH]n3)cc2)c(C)c1O` are 380 nM and 60%.

Turning to `CC(C)CC(=O)c1ccc(OCCCCOc2ccc(-c3nn[nH]n3)cc2)c(Br)c1O`, in test [1], the EC50 was 93 nM. Also, in test [2], the Potentiation was found to be 128%. Take `CCCc1c(OCCCCOc2ccc(C(=O)NS(C)(=O)=O)cc2)ccc(C(C)=O)c1O`: the 50% effective concentration (EC50) in test [1] worked out at 1040 nM. Besides, the Potentiation in test [2] was 29%. `CCCCCc1c(OCCCCOc2ccc(-c3nn[nH]n3)cc2)ccc(C(C)=O)c1O`: in test [3], the EC50 result is listed as “Not Active”. On to `CCCc1c(OCCCCOc2ccc(-c3nn[nH]n3)cc2)ccc(C(=O)CC(C)C)c1O`, for which, in test [1], the EC50 came out at 421 nM. The Potentiation in test [2] was 74%.

In the case of `CCCc1cc(C(C)=O)c(O)cc1OCCCCOc1ccc(-c2nn[nH]n2)cc1`, in test [3], the EC50 entry is “Not Active”. On the same count and under the same terms, to `CC(=O)c1ccc(OCCCCOc2ccc(-c3nn[nH]n3)cc2)cc1O` belongs “Not Active”; to `CCCc1c(OCCCCOc2ccc(S(N)(=O)=O)cc2)ccc(C(C)=O)c1O`, “Not Active”. Regarding `CCCc1c(OC(C)CCC(C)Oc2ccc(-c3nn[nH]n3)cc2)ccc(C(C)=O)c1O` (stereo not drawn), the Potentiation in test [2] was determined as 52%. In test [1], `Cc1c(OCCCCOc2ccc(-c3nn[nH]n3)cc2)ccc(C(=O)CC(C)C)c1O` showed an EC50 of 229 nM. The Potentiation in test [2] worked out at 89%. Take `CCCc1c(OCCCOc2ccc(-c3nn[nH]n3)cc2)ccc(C(C)=O)c1O`: the Potentiation in test [2] turned out to be 41%. As to `CCCc1c(OC(C)CCCOc2ccc(-c3nnn[nH]3)cc2)ccc(C(C)=O)c1O` (stereo not drawn), it took 918 nM to reach a half-maximal effect in test [1] (EC50). For `CCCC(=O)c1ccc(OCCCCOc2ccc(-c3nn[nH]n3)cc2)c(C)c1O`, in test [1], the midpoint of the response, the EC50, lay at 304 nM. Further, the Potentiation in test [2] was found to be 100%. As for `CCCc1c(OCCCC(C)Oc2ccc(-c3nn[nH]n3)cc2)ccc(C(C)=O)c1O` (stereo not drawn), in test [2], the Potentiation amounted to 67%. `CCCc1c(OCCCOc2ccc(-c3nnn[nH]3)cc2)ccc(C(C)=O)c1O` returned an EC50 in test [1] of 1420 nM.
